Most compounds without a hit are left out; they make up all but 3.2% or so of the library.
UBC13 inh – human UBC13 polyubiquitination inhibition; P61088; UBC13 polyubiquitin chain formation, TR-FRET; inhibition, % at 20 µM; 330,000 compounds, 0.47% hits; AID 485273; in the data active = inhibition above about 45%, passing the limit was not always enough
MEKK2 WT-MEK5 – raises or lowers MEK5 binding to wildtype human MEKK2 PB1 domain. 290,000 compounds, 1.1% hits. bead flow cytometry, Alexa488-MEK5 binding to MEKK2 WT; actives lie on both sides. binding response (% of control), % at 10 µM. Q9Y2U5; in the data active = binding response below about 67% or above about 130%
Apaf-1 inh – inhibitors of human Apaf-1 apoptosome; O14727; reconstituted apoptosome caspase-3 activity, DEVD-Rh110 fluorescence; inhibition, % at 20 µM; 330,000 compounds, 0.71% hits; active = inhibition of at least 40% at 20 µM;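 note: plate controls were DMSO wells for no effect and DEVD-CHO caspase inhibitor wells for full effect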
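Material: cell-free apoptosome with Apaf-1, procaspase-3 and caspase-9; Buffer or medium: Hepes pH 7.5 with detergent and BSA; Reagent: cytochrome c trigger plus (Z-DEVD)2-Rh110 caspase-3 substrate; Times: compound with Apaf-1, dATP, procaspase-3 30 min, then 50 min reaction, room temperature; Technique: Rh110 fluorescence intensity.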
MEKK2mut PB1 HTS – signal of MEK5 binding to mutant human MEKK2 PB1 domain. 290,000 compounds, 0.35% hits. bead flow cytometry, Alexa488-MEK5 binding to MEKK2 mutant. percent response, % at 10 µM; in the data active = percent response above about 24%, passing the limit was not always enough
Pemphigus Ab inh – inhibitors of pemphigus antibody binding to human desmoglein-3; P32926; DSG3-coupled beads, scFv-anti-DSG3-GFP binding, flow cytometry; stronger effect = lower value; binding (percent of control), % at 10 µM; 310,000 compounds, 0.48% hits; AID 588358;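 active = binding more than 3 SD below its plate's average and above zero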
MEKK3 PB1 HTS – MEKK3-MEK5 PB1 interaction, increase or decrease; 290,000 compounds, 1.4% hits; binding response (% of control), % at 10 µM; bead-based flow cytometry, Alexa488-MEK5 binding to MEKK3; actives lie on both sides; 0 = blocked by unlabeled MEK5, 100 = vehicle;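 active = binding response more than 3 SD above or below the average of its plate-row segment, actives on both sides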;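 note: Alexa488 bead fluorescence after subtracting the streptavidin-only scavenger bead signal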
Target sequence (Q99759 whole entry, looked up): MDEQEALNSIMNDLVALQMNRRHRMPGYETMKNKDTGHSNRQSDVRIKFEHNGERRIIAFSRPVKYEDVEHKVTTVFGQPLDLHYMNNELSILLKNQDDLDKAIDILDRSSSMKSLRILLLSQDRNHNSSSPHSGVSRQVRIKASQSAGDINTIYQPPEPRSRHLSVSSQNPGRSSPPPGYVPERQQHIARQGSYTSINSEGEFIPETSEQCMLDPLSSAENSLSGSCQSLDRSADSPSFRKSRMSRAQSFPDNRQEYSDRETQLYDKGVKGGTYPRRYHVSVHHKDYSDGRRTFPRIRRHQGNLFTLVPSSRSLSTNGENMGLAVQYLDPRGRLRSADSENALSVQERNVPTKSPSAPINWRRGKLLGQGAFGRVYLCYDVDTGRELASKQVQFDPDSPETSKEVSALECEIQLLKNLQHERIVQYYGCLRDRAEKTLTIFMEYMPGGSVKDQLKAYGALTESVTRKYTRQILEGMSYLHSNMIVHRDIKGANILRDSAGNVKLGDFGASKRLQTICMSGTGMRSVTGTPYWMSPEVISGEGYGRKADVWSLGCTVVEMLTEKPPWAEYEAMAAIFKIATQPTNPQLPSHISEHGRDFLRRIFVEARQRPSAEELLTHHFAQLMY
Starred values were filed as active, the others as inactive; i = inactive; / = no result shown; + = active, no number; [ ] = another dose, or the depositor's remark.

SMILES | UBC13 inh | MEKK2 WT-MEK5 | Apaf-1 inh | MEKK2mut PB1 HTS | Pemphigus Ab inh | MEKK3 PB1 HTS
Cc1ccc(-c2nc3ccccc3n3c(C)nnc23)cc1 | / | 97 | / | 1 | / | 101
CCOC(=O)c1cc2c(ccc3ccccc32)oc1=O | 11 | 93 | -5 | -10 | 101 | 100
CCOc1ccc(N(CC(=O)NCCSCc2ccco2)S(=O)(=O)c2ccc(C)cc2)cc1 | 0 | 93 | 17 | -8 | 81* | 98
COc1ccc(OC)c(NC(=O)CCN2C(=O)c3cccc([N+](=O)[O-])c3C2=O)c1 | -9 | 102 | 0 | 0 | 109 | 97
COCCNC(=S)Nc1ccc2nc(N3CCN(C)CC3)cc(C)c2c1 | 1 | 116 | 11 | 13 | 111 | 104
CN(C)c1ccc(/C=C/c2ccc3ccccc3[n+]2C)cc1 | i | 2.0* | 18 | 27 | 94 | 97
Cc1ncc(CO)c(CNc2ccc(-c3nc4ccccc4[nH]3)cc2)c1O | -14 | 104 | 7 | -2 | 112 | 100
CCOC(=O)[C@H](C)N1[C@H](C)[C@H](c2ccccc2)Oc2ccc(Cl)cc2S1(=O)=O | / | / | / | / | 98 | /
CCOC(=O)C1CCCN(c2cc(NCCCO)c([N+](=O)[O-])c3nonc23)C1 (stereo not drawn) | -18 | 102 | 40* | -1 | / | 107
COc1ccc(C)cc1N(C)C(=O)Cc1c(C(=O)O)n(C)c2ccccc12 | -3 | 103 | -1 | 6 | 102 | 103
CCN(CC)CCNC(=O)c1cc(Br)c(N)cc1OC | 7 | / | -9 | / | 109 | /
COC(=O)C1(CC2CC(c3ccc(Cl)cc3)=NO2)CCN(C(=O)OC(C)(C)C)CC1 (stereo not drawn) | 11 | / | 25 | / | 107 | /
CC1=NN(c2ccccc2)C(=O)/C1=C/c1ccc(-c2ccc(C)c(C(=O)O)c2)o1 | -71 | / | 68* | / | 95 | /
Cc1ccc(S(=O)(=O)NCCC(=O)NCc2ccccc2)cc1 | 1 | 107 | -16 | 7 | 97 | 110
CCOC(=O)CNC1CC(=O)N(c2ccc(Br)cc2)C1=O (stereo not drawn) | -4 | 108 | -3 | 9 | 116 | 106
Cc1nn(C(C)C(=O)NCCCN2CCCCCC2)c(=O)c2c1sc1ccccc12 (stereo not drawn) | 21 | 162* | 17 | 27* | 97 | 107
CCOC(=O)C1CCN(C(=O)c2c(C)oc3c2C(=O)c2ccccc2C3=O)CC1 | -40 | 94 | 48* | 12 | 102 | 103
Cc1ccc2c(c1)c1c(n2CC(O)CN2CCOCC2)CCCC1 (stereo not drawn) | -10 | 19* | -2 | 20 | / | 102
CN1CCN(C(=S)c2cn(CCOc3ccccc3F)c3ccccc23)CC1 | 17 | -9.0* | 12 | 4 | 97 | 102
CCCCn1c(NC(=O)c2ccc(F)cc2)c(C#N)c2nc3ccccc3nc21 | -19 | / | 95* | / | / | /
CC(=O)Nc1ccc(S(=O)(=O)Nc2ccc(-n3cnnn3)cc2)cc1 | -4 | / | -9 | / | 98 | /
CCC/C=C1/CCCOC(C(=O)NCc2ccccc2)(C(F)(F)F)C1 (stereo not drawn) | -10 | 98 | 9 | 0 | 111 | 98
Cc1cc(C)n2nc(SCC(=O)NC3(C#N)CCCCC3)nc2n1 | / | / | / | / | 106 | /
CC1=NN(c2ccccc2)C(=O)/C1=C/C=C/C=C/N(C)C | i | 94 | 25 | -6 | 99 | 102
O=C(/C=C/c1ccco1)NCc1ccco1 | -14 | 103 | -13 | -6 | 80* | 101
SMILES | UBC13 inh | MEKK2 WT-MEK5 | Apaf-1 inh | MEKK2mut PB1 HTS | Pemphigus Ab inh | MEKK3 PB1 HTS
Cc1ccc(C)c(NC(=S)Nc2cccc3cnccc23)c1 | -73 | 76 | 96* | -19 | 102 | 81
CCOC(=O)N1CCC(NC(=O)c2ccc3c(c2)sc2nc(-c4ccc(OC)cc4)cn23)CC1 | 9 | / | 44* | / | / | /
COc1cc(OC)c(C2CC(=O)N3CN(c4ccccc4C)CSC3=C2C#N)cc1OC (stereo not drawn) | -30 | 90 | 66* | 0 | / | 102
O=C(N/C(=C\c1cccc(Br)c1)C(=O)N1CCCCC1)c1ccco1 | -4 | 95 | 28 | -6 | 100 | 102
COc1ccc(/C=N\NC(=O)c2ccc(Cn3cc(Br)c([N+](=O)[O-])n3)o2)c(OC)c1C | 16 | 86 | -7 | -10 | 65* | 94
Cc1sc2nc(C3CC3)nc(SCC(=O)NCc3ccco3)c2c1C | 10 | 100 | 5 | 1 | 87 | 101
NC(CCCCc1ccccc1)c1cccc2ccccc12 (stereo not drawn) | 54* | / | 22 | / | / | /
COc1ccc(/C=C(\C#N)C(=O)OCC(=O)NC2CC2)cc1 | -8 | 103 | 0 | 3 | 58* | 102
Cc1nc(N2CCCCC2)c(C#N)c(C)c1[N+](=O)[O-] | -8 | 170* | 10 | -48 | 106 | 89
Oc1ccccc1-c1nnc(COc2ccccc2)o1 | 17 | 101 | 1 | 3 | 109 | 102
Cc1onc(-c2c(F)cccc2Cl)c1C(=O)N1CCCC1 | -3 | / | 1 | / | 96 | /
COc1ccc(/C=C2\SC(=S)N(CC(=O)Nc3nnc(C)s3)C2=O)cc1 | -20 | 84 | -8 | -6 | 121 | 92
CN(Cc1ccco1)C(=O)c1ccc(CNS(=O)(=O)c2ccc3c(c2)C(C)(C)C(=O)N3C)cc1 | -1 | 97 | 3 | 0 | 102 | 97
O=c1cc(-c2ccco2)nc(SCc2cccc(Cl)c2)[nH]1 | -6 | -8.0* | 2 | -4 | 101 | 99
O=C(NC(=S)NCc1ccccc1)C1CC1 | 5 | 99 | -9 | 4 | 25* | 98
CC(=O)Nc1ccc(S(=O)(=O)Nc2ccc(NC(=O)c3ccco3)cc2)cc1 | -4 | / | -17 | / | 102 | /
NC(=S)NNc1cccc2cccnc12 | -20 | 64 | 76* | -12 | 87 | 68
N#C/C(=C\c1c(Oc2ccccc2F)nc2ccccn2c1=O)C(=O)NC1CCS(=O)(=O)C1 (stereo not drawn) | 6 | 96 | 0 | 3 | / | 97
O=C1NCCCC2c3cc(O)c4ccccc4c3OC12N1CCCCC1 (stereo not drawn) | -36 | 92 | 93* | -1 | / | 91
COc1cccc(NC(=O)CN(C)C(=O)c2ccc3c(c2)C(=O)N(CCC(C)C)C3=O)c1 | 13 | / | 15 | / | 100 | /
OC(COCC(F)(F)C(F)(F)C(F)(F)C(F)F)Cn1c2ccc(Cl)cc2c2cc(Cl)ccc21 (stereo not drawn) | -3 | 135 | -1 | 53* | 107 | 100
COc1ccc(CC(=O)NCc2ccccc2)cc1S(=O)(=O)N1CCOCC1 | -4 | 106 | 5 | 3 | 101 | 106
CC(C)N1CCc2c(sc(NC(=O)c3ccc4ccccc4c3)c2C(N)=O)C1 | 23 | 134* | 12 | 14 | 91 | 103
